We go through 17 compounds from ChEMBL document CHEMBL3351372, “Structure-Based Drug Design of Novel Potent and Selective Tetrahydropyrazolo[1,5-a]pyrazines as ATR Inhibitors” (ACS Med Chem Lett, 2015).

Values after ≈ are worked out from the molar mass of the structure shown.

One data set addresses Cytochrome P450 3A4 (Homo sapiens, UniProt P08684). Description: Time dependent inhibition of CYP3A4 in human liver microsomes using midazolam as substrate assessed as ratio of Kinact to Ki preincubated for 0 to 30 mins followed by NADPH addition in phosphate buffer at 50 uM. In kind it is ADME. In outline: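 Compound was preincubated with human liver microsomes (0.5 mg/mL) in 100 mM phosphate buffer with 1 mM NADPH for 0, 5, 15 and 30 min, testing 50 μM plus serial dilutions. The mix was diluted 20-fold and incubated with 20 μM midazolam to measure residual CYP3A4 activity. Activity versus preincubation time gave the kinetic TDI parameters.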
In general terms: Liver microsomes are vesicles of endoplasmic reticulum, rich in cytochrome P450 enzymes.

Data set [1] concerns the target Serine/threonine-protein kinase ATR (Homo sapiens, UniProt Q13535). Description: Inhibition of ATR (unknown origin) using Avi-tagged protein substrate by alphascreen assay.
The target of data set [2] is Phosphatidylinositol 4,5-bisphosphate 3-kinase catalytic subunit alpha isoform (Homo sapiens, UniProt P42336). Nature of the data set: Inhibition of PI3Kalpha (unknown origin).
Sequence of Phosphatidylinositol 4,5-bisphosphate 3-kinase catalytic subunit alpha isoform (P42336 whole entry, canonical isoform): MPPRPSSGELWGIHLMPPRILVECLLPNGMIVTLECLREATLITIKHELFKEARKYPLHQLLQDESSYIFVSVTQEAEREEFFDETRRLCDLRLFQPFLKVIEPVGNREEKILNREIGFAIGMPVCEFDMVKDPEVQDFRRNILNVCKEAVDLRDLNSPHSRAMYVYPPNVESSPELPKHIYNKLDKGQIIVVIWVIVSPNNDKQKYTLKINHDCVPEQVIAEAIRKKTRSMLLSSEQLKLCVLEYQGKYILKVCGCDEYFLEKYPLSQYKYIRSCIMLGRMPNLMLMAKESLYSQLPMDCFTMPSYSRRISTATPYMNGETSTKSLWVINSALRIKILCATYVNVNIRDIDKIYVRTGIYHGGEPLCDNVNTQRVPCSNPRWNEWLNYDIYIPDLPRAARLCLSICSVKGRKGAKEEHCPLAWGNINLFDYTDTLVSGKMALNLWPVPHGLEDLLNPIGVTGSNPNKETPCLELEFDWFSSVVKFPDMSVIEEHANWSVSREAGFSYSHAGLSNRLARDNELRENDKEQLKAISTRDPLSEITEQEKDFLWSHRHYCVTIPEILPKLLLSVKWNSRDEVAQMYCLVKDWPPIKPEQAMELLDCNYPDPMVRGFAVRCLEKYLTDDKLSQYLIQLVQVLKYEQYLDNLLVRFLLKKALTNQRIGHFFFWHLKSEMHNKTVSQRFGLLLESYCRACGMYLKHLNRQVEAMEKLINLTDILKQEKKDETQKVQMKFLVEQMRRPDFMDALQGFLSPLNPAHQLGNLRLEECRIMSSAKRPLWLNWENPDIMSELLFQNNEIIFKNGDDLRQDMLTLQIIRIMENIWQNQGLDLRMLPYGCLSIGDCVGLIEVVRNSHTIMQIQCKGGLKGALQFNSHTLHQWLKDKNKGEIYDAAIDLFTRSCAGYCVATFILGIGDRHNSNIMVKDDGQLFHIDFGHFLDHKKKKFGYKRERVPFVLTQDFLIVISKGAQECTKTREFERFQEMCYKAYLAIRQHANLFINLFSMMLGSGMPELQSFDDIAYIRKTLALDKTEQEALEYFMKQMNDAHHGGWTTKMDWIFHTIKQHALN
The nature of data set [3]: Inhibition of CHK1 in HeLa S3 cells assessed as inhibition of phosphorylation at ser345 by AlphaScreen SureFire CHK1 (p-Ser345) assay. On the technique in general: In Alpha technology, singlet oxygen from a donor bead excites a nearby acceptor bead.
Data set [4] in a line: Solubility of the compound in PBS buffer at pH 7 by miniaturized shake flask equilibrium solubility assay.
Data set [5] addresses Serine-protein kinase ATM (Homo sapiens, UniProt Q13315). Nature of the data set: Inhibition of ATM (unknown origin) using p53-Q10-K17 peptide substrate by alphascreen assay.
In data set [6] the target is DNA-dependent protein kinase catalytic subunit (Homo sapiens, UniProt P78527).
Data set [7] deals with Serine/threonine-protein kinase mTOR (Homo sapiens, UniProt P42345). Description: Inhibition of mTOR (unknown origin) by alphascreen SureFire p70 S6K (p-Thr389) assay. In outline:
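They were treated with compound for 1 h under the same conditions. The read-out was p70 S6K phospho-Thr389.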

A short description of data set [8]: Octanol-water distribution coefficient, log D of the compound with pH 7.4 PBS buffer.
Data set [9] in a line: Apparent permeability across apical to basolateral side in human Caco2 cells at pH 7.4. The note with it: Caco-2, pH 7.4.
Data set [10] is described as follows: Apparent permeability across basolateral to apical side in human Caco2 cells at pH 7.4. The note with it: Caco-2, pH 7.4.
Data set [11] is described as follows: Oral bioavailability in rat at 2.5 mg/kg. The format is ADME, organism-based. The note with it: in vivo.
Data set [12] has as its target Voltage-gated inwardly rectifying potassium channel KCNH2 (Homo sapiens, UniProt Q12809). Description: Inhibition of human ERG by automated whole cell electrophysiology.
Data set [13] can be described thus: Clearance in rat at 2.5 mg/kg. The format is ADME, organism-based. Also noted: dose 2.5 mg/kg. The note with it: in vivo.
A short description of data set [14]: Volume of distribution at steady state in rat at 2.5 mg/kg. The format is ADME, organism-based. Also noted: dose 2.5 mg/kg. The note with it: in vivo, read-out: Vdss.
The nature of data set [15]: Half life in rat at 2.5 mg/kg. The settings on record: in vivo. In kind it is ADME, organism-based. Also noted: dose 2.5 mg/kg.
Another data set deals with Liver microsome. Description: Metabolic stability in human liver microsomes assessed as level of GSH adduct after 60 mins at 10 uM by GSH trapping assay. The note with it: 1 h.

Sequence of Serine/threonine-protein kinase ATR (Q13535 whole entry, canonical isoform): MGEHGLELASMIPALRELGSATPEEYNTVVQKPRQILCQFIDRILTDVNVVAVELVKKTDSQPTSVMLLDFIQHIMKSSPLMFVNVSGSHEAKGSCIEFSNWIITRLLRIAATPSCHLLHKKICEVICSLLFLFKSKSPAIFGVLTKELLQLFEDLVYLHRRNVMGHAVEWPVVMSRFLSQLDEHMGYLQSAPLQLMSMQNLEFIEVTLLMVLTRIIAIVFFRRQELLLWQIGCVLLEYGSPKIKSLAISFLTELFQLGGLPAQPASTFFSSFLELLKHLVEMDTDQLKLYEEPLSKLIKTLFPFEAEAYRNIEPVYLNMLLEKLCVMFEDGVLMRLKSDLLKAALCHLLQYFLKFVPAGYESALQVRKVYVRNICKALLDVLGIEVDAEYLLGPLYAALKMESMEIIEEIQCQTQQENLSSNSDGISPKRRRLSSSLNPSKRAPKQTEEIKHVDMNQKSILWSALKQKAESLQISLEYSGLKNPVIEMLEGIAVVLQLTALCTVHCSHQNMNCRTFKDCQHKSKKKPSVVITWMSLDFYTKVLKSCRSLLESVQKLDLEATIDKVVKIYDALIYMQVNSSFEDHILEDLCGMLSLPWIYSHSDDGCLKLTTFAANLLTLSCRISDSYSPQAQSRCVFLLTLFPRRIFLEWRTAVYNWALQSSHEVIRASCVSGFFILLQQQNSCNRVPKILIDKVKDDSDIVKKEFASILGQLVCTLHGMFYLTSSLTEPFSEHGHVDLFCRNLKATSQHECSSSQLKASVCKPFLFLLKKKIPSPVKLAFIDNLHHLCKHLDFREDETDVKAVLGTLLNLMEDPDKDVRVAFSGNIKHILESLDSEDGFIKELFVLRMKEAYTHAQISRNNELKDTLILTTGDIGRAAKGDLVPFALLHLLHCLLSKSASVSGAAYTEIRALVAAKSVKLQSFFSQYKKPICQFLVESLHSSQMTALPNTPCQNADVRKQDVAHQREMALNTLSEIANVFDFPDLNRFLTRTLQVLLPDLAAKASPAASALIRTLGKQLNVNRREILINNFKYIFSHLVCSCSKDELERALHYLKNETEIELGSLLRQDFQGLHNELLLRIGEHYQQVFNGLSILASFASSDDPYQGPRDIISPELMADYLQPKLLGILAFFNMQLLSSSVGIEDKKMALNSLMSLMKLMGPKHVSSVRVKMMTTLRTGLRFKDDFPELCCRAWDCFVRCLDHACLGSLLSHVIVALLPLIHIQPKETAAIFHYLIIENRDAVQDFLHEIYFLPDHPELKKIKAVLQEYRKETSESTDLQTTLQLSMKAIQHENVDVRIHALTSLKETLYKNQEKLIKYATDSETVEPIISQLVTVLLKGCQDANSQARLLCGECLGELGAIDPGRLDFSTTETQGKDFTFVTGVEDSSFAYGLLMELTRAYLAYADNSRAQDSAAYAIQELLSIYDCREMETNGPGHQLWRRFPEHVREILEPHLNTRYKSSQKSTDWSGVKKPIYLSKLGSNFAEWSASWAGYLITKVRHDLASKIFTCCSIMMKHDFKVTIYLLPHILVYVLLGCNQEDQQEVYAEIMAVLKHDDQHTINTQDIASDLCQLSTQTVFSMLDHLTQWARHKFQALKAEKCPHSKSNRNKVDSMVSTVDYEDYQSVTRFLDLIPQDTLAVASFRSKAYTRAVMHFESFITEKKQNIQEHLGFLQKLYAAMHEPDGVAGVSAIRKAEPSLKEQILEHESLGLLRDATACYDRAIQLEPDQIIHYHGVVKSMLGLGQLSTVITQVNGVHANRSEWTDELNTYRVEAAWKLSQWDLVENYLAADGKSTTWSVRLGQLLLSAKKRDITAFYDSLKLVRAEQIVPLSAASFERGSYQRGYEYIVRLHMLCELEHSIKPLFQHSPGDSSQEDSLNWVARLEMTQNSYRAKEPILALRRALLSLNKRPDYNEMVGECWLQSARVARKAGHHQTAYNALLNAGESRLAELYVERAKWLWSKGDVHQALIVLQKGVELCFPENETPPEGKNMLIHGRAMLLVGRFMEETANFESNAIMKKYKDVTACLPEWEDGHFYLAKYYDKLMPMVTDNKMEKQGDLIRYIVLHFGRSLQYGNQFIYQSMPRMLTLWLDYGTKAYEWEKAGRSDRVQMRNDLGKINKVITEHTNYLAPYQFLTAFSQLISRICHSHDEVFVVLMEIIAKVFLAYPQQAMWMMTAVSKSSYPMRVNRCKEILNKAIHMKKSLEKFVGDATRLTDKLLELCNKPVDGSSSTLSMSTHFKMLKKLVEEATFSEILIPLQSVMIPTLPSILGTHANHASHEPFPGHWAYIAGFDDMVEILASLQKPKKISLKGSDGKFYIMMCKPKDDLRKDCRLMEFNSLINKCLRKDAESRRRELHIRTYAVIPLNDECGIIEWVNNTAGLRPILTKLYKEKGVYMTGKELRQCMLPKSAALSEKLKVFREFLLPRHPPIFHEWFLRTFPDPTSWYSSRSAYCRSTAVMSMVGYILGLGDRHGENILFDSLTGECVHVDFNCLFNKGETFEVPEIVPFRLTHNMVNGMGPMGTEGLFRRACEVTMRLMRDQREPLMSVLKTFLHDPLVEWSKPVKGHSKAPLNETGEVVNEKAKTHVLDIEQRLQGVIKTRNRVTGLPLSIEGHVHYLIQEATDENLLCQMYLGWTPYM
Sequence of Cytochrome P450 3A4 (P08684 whole entry): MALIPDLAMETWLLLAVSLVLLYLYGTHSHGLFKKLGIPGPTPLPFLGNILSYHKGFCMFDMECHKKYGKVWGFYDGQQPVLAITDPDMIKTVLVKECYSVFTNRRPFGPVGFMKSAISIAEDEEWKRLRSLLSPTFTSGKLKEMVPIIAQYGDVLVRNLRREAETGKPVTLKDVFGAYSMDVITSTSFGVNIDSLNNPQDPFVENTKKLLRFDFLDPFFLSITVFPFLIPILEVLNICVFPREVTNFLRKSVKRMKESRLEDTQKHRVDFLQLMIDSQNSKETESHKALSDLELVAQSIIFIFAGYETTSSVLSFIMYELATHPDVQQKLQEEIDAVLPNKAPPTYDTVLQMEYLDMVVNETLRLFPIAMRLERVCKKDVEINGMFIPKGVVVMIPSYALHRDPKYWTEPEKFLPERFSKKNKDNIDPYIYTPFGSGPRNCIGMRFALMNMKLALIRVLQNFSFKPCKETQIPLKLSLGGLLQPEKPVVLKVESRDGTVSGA

For the compound `C[C@@H]1Cn2ncc(C3CCN(S(C)(=O)=O)CC3)c2CN1c1ccnc2[nH]cnc12`, the “inhibition (INH)” value at Cytochrome P450 3A4 is reported as “Active”. For the same compound, half-maximal inhibition in [1] (IC50) was put at 2 nM.

For the compound `COc1ccc(-c2ccc3ncc(-c4ccc(C(N)=O)cc4)n3n2)cc1OC`, the figures for the IC50 in [1] and in data set [2] were 26 nM and 9 nM, respectively.

Take `CN(C)S(=O)(=O)c1ccc(-c2cnc3ccc(-c4ccnc5[nH]ccc45)nn23)cc1`: the IC50 was determined as 0.5 nM in data set [1], 40 nM in data set [2] and 44 nM in [3].

`CN(C)S(=O)(=O)c1ccc(-c2cnn3c2CN(c2ccnc4[nH]ccc24)CC3)cc1`: the values for the 50% inhibitory concentration (IC50) in data set [1] and in data set [2] were 1 nM and 1100 nM, respectively. The compound further displayed a solubility (thermodynamic) in data set [4] of 3 µM (≈ 1.27 µg/mL).

Regarding `C[C@@H]1Cn2ncc(-c3ccc(S(=O)(=O)N(C)C)cc3)c2CN1c1ccnc2[nH]ccc12`, the IC50 in data set [1] was 0.5 nM; in [2] it was above 10000 nM; in data set [3], 123 nM. For the same compound, the solubility (thermodynamic) in data set [4] was 188 µM (≈ 82.1 µg/mL).

Turning to `C[C@@H]1Cn2ncc(-c3ccc(S(C)(=O)=O)cc3)c2CN1c1ccnc2[nH]ccc12`, the IC50 in [1] came to 0.3 nM; in [5], 130 nM; in data set [6], 140 nM; in data set [7], 1100 nM.

As for `C[C@@H]1Cn2ncc(C3CCN(S(C)(=O)=O)CC3)c2CN1c1ccnc2[nH]ccc12`, the IC50 in data set [1] was 1 nM; in [5], 14000 nM; in data set [6] it was 6500 nM; in [7], above 2300 nM. In data set [4], the solubility (thermodynamic) worked out at 965 µM (≈ 400 µg/mL). Also, the logD in [8] amounted to 2.4. For the same compound, the Papp A→B in data set [9] came out at 10 ×10⁻⁶ cm/s. Moreover, the Papp B→A in data set [10] worked out at 44 ×10⁻⁶ cm/s.

With `C[C@@H]1Cn2ncc(C3CCN(S(C)(=O)=O)CC3)c2CN1c1cc(Cl)nc2[nH]ccc12`, in [11], the bioavailability was found to be 64%. Also, the IC50 in data set [1] amounted to 0.4 nM; in data set [5], 4300 nM; in data set [6], 1600 nM; in data set [7], 4400 nM; in data set [12], 12500 nM. For the same compound, in data set [4], the solubility (thermodynamic) was determined as 37 µM (≈ 16.6 µg/mL). Besides, the logD in [8] is 3.4. Also, in data set [9], the Papp A→B is 18 ×10⁻⁶ cm/s. The Papp B→A in data set [10] was found to be 30 ×10⁻⁶ cm/s. The clearance in data set [13] worked out at 57 mL/min/kg. For the same compound, the Vd in data set [14] was 3.3 L/kg. Besides, the half-life in [15] was 51.6 min.

In the case of `C[C@@H]1Cn2ncc(C3CCN(S(C)(=O)=O)CC3)c2CN1c1ccnc2[nH]ncc12`, on Cytochrome P450 3A4, the “inhibition (INH)” value is recorded as “Not Active”. Also, the IC50 in data set [1] was 29 nM.

For `C[C@@H]1Cn2ncc(C3CCN(S(C)(=O)=O)CC3)c2CN1c1ccnc(N)c1`, the “inhibition (INH)” value at Cytochrome P450 3A4 is reported as “Active”. The compound further came in with a half-inhibitory concentration (IC50) in data set [1] of 440 nM.

For the compound `CC1(C)Cn2ncc(C3CCN(S(C)(=O)=O)CC3)c2CN1c1cc(Cl)nc2[nH]ccc12`, on Cytochrome P450 3A4, the Ratio came to 0.023 µL/min/pmol. Further, the IC50 in data set [1] is 6200 nM.

As to `C[C@@H]1[C@@H](C)n2ncc(C3CCN(S(C)(=O)=O)CC3)c2CN1c1ccnc2[nH]ccc12`, at Cytochrome P450 3A4, the Ratio worked out at 0.004 µL/min/pmol. The compound further gave an IC50 in [1] of 2100 nM.

As to `C[C@@H]1Cc2ncn(C3CCN(S(C)(=O)=O)CC3)c2CN1c1ccnc2[nH]ccc12`, the Ratio at Cytochrome P450 3A4 came out at 0.001 µL/min/pmol. In data set [1], this compound gave an IC50 of 41 nM.

For `C[C@@H]1Cn2ncc(C3CCN(S(C)(=O)=O)CC3)c2C(=O)N1c1ccnc2[nH]ccc12`, the TDI entry at Cytochrome P450 3A4 is on record as “Not Active”. This compound returned an IC50 in data set [1] of 64 nM.

Consider `[2H][C@@]1(C)Cn2ncc(C3CCN(S(C)(=O)=O)CC3)c2CN1c1cc(Cl)nc2[nH]ccc12`, for which the Stability entry in the data set on Liver microsome was “Stable”.

On to `[2H]C1([2H])c2c(C3CCN(S(C)(=O)=O)CC3)cnn2C[C@@H](C)N1c1cc(Cl)nc2[nH]ccc12`, for which, in the data set with Liver microsome, the Stability entry is reported as “Unstable”.

Take `[2H]C1([2H])c2c(C3CCN(S(C)(=O)=O)CC3)cnn2C[C@@]([2H])(C)N1c1cc(Cl)nc2[nH]ccc12`: the Stability result with Liver microsome is “Unstable”.

What is called IC50 is the concentration at which inhibition is half-maximal. One may read the thermodynamic solubility as solubility found after equilibrating the solid with the medium. In general, logD refers to the decadic logarithm of the distribution of all forms, ionised or not, between an organic phase and buffer at a given pH. Read a low logD as a more hydrophilic compound. Broadly, the Papp A→B is how fast a substance crosses the layer from the apical side. Usually Papp B→A stands for the apparent permeability from the basolateral to the apical side of a cell layer. For orientation: bioavailability means the share of a dose that reaches the circulation, judged against a reference dose that is usually intravenous. Read a high bioavailability as good availability. One may read the clearance as the volume of plasma or blood freed of the substance per unit of time. Read a high clearance as efficient removal. A word on the half-life: it is the time in which the quantity being followed falls by half. Read a low half-life as fast loss.
